Source: ChEMBL document CHEMBL4433218, “Behind the Mirror: Chirality Tunes the Reactivity and Cytotoxicity of Chloropiperidines as Potential Anticancer Agents” (ACS Med Chem Lett, 2019)
Active and inactive are the calls of the source. The calls are words filed in the database; no cut-off is given here.

Key:
[1] = tested on: DNA; assay: Induction of Escherichia coli pBR322 DNA cleavage in BPE buffer at 5 to 50 uM incubated for 18 hrs by electrophoresis method; format: nucleic-acid assay
Outline: (§1)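 Supercoiled pBR322 plasmid (120 ng) incubated with compound at 5 and 50 μM in BPE buffer, 37 °C. Dilutions freshly made in water from 10 mM DMSO stock and added to DNA immediately. Supercoiled, open circular and linear forms resolved on 1% agarose in TAE and stained with GelRed.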

[2] = tested on: BXPC-3; assay: Cytotoxicity against human BxPC3 cells assessed as reduction in cell viability incubated for 72 hrs by MTT assay; format: functional, cell-based; conditions: BXPC-3, 72 h
Outline: (§2)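 Cell lines kept in log phase at 37 °C, 5% CO2 in RPMI-1640 with 10% fetal calf serum, penicillin 50 units/mL, streptomycin 50 μg/mL, 2 mM L-glutamine. Compounds dissolved in DMSO and added to medium at 0.5% final solvent. Treatment 72 h. Viability read by MTT. IC50 calculated.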

[3] = Stability in pH 7.4 PBS buffer incubated for 1 hr by UPLC-MS analysis; format: physicochemical; conditions: pH 7.4, 1 h
[4] = tested on: DNA; assay: Induction of Escherichia coli pBR322 DNA cleavage in BPE buffer at 5 to 50 uM incubated for 2 hrs by electrophoresis method; format: nucleic-acid assay; outline: as §1
[5] = Permeability across PVDF membrane in PBS buffer of pH 7.4 at 500 uM incubated for 1 hr by UPLC-MS based PAMPA assay; format: ADME; conditions: pH 7.4, 1 h
Outline: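 Donor: 500 μM compound in PBS pH 7.4, made from 10 mM DMSO stock. Acceptor: PBS with 5% DMSO. Filter coated with 1% L-α-phosphatidylcholine in n-dodecane. 1 h at room temperature. Initial, donor and acceptor samples quantified by UPLC-MS (C18, 0.1% formic acid water/acetonitrile gradient) against 20 μM caffeine internal standard. Membrane fraction taken by difference. Unreacted and reacted species summed.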

[6] = tested on: HCT-15; assay: Cytotoxicity against human HCT15 cells assessed as reduction in cell viability incubated for 72 hrs by MTT assay; format: functional, cell-based; conditions: HCT-15, 72 h; outline: as §2
[7] = tested on: 2008; assay: Cytotoxicity against human 2008 cells assessed as reduction in cell viability incubated for 72 hrs by MTT assay; format: functional, cell-based; conditions: Homo sapiens, 2008, 72 h; outline: as §2
[8] = target: DNA topoisomerase 2-alpha (Homo sapiens) (UniProt P11388); assay: Inhibition of human DNA topoisomerase-2alpha mediated decatenation using kinetoplast DNA as substrate at 5 to 50 uM incubated for 2 to 18 hrs
Outline: (§3)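 Human topoisomerase IIα decatenation of kinetoplast DNA, run with a commercial kit. Substrate DNA incubated with compound at 37 °C for 2 and 18 h.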

[9] = target: DNA topoisomerase 2-alpha (Homo sapiens) (UniProt P11388); assay: Inhibition of human DNA topoisomerase-2alpha mediated decatenation using kinetoplast DNA as substrate at 50 uM incubated for 18 hrs; outline: as §3
[10] = Induction of dsDNA (unknown origin) alkylation in BPE buffer at 50 uM incubated for 18 hrs by ESI-MS analysis
Outline: (§4)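 Duplex oligodeoxynucleotide at 2 μM final, incubated with compound at 50 μM final in BPE buffer, 37 °C. Compound diluted in water from 10 mM DMSO stock just before use. Analysed by direct-infusion ESI-MS on an Orbitrap in 150 mM ammonium acetate. Adducts and abasic species assigned by mass, 6− charge state.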

[11] = Induction of dsDNA (unknown origin) alkylation in BPE buffer at 50 uM incubated for 2 hrs by ESI-MS analysis; outline: as §4

DNA topoisomerase 2-alpha (Homo sapiens), sequence (P11388 whole entry): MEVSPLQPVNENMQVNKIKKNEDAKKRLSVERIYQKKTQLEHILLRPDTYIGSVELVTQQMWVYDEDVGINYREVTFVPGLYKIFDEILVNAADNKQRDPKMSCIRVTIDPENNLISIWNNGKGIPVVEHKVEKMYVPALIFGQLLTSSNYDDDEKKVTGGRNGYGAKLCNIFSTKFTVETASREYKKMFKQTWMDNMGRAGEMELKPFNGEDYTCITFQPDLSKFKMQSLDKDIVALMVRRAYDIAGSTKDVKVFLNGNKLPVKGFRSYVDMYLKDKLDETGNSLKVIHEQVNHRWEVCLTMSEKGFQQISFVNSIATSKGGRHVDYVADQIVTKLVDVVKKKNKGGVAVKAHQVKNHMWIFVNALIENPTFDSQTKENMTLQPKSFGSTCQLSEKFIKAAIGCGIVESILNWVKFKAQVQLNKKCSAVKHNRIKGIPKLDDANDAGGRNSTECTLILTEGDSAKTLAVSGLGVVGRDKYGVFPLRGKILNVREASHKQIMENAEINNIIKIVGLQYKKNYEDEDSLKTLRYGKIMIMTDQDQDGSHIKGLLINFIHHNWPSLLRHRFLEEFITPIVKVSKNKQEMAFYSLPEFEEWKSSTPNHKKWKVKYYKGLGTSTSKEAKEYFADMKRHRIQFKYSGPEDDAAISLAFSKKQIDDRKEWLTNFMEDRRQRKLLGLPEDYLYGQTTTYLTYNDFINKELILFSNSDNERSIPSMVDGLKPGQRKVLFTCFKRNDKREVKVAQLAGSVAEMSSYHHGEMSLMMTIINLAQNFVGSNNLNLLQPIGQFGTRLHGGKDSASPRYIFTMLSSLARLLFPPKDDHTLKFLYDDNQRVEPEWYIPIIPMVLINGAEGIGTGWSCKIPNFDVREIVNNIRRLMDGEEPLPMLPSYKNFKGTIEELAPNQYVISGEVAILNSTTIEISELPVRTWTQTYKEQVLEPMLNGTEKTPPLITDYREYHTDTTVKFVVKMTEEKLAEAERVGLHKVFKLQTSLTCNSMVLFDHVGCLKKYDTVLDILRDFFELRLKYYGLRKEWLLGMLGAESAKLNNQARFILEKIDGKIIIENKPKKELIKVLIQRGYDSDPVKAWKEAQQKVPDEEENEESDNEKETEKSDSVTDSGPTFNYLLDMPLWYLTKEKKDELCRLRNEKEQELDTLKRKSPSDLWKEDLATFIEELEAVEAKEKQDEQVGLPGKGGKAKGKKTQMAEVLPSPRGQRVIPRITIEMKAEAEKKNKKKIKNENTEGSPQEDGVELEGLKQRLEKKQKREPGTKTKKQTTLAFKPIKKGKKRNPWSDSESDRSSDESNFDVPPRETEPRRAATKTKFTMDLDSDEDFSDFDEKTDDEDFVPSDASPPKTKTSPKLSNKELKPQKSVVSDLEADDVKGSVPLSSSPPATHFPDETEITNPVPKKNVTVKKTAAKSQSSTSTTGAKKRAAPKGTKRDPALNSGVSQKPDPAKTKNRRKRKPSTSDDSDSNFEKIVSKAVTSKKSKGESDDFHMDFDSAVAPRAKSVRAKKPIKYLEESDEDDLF

## CCCCN1CCC[C@H](Cl)C1
[1]
  Activity: Active
[2]
  IC50: 0.007 µM
[3]
  Stability: Stable
[4]
  Activity: inactive
[5]
  permeability: Permeable
[6]
  IC50: 0.181 µM
[7]
  IC50: 0.102 µM
[8]
  inhibition: inactive

## CCCCN1CCC[C@@H](Cl)C1
[1]
  Activity: Active
[2]
  IC50: 0.274 µM
[3]
  Stability: Stable
[4]
  Activity: inactive
[5]
  permeability: Permeable
[6]
  IC50: 5.64 µM
[7]
  IC50: 4.6 µM
[8]
  inhibition: inactive

## CC1(C)CC(Cl)CN(Cc2ccccc2)C1 (racemic)
[1]
  Activity: Active
[2]
  IC50: 0.006 µM
[3]
  Stability: Stable
[9]
  inhibition: Active
[4]
  Activity: inactive
[5]
  permeability: Impermeable
[6]
  IC50: 0.3 µM
[7]
  IC50: 0.107 µM

## CCCCN1CCCC(Cl)C1 (racemic)
[1]
  Activity: Active
[2]
  IC50: 0.057 µM
[10]
  Activity: Active
[11]
  Activity: inactive
[3]
  Stability: Stable
[4]
  Activity: inactive
[6]
  IC50: 0.474 µM
[7]
  IC50: 0.329 µM

## CCCCN1CC(Cl)CC(C)(C)C1 (racemic)
[1]
  Activity: Active
[2]
  IC50: 0.024 µM
[10]
  Activity: Active
[11]
  Activity: Active
[3]
  Stability: Stable
[9]
  inhibition: Active
[4]
  Activity: inactive
[5]
  permeability: Impermeable
[6]
  IC50: 0.254 µM
[7]
  IC50: 0.174 µM

## O=C(O)CCCc1ccc(N(CCCl)CCCl)cc1 [CHLORAMBUCIL]
[1]
  Activity: Active
[2]
  IC50: 75.3 µM
[4]
  Activity: inactive
[6]
  IC50: 49.7 µM
[7]
  IC50: 12.5 µM
